Experiment [1] concerns the target Human immunodeficiency virus type 1 reverse transcriptase (Human immunodeficiency virus 1) (UniProt Q72547). Briefly: Concentration which reduced the cytopathic effect of HIV-1 in MT-4 infected cells. It is filed as functional, cell-based. The method, boiled down:
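MT4 cells at 2 × 10⁵ cells/mL in RPMI 1640 with 10% FCS, penicillin and streptomycin (2 × 10⁴ cells/well). Compounds added from DMSO stocks diluted in medium (final DMSO ≤1%), then HIV-1 IIIB at 10 TCID₅₀/well. After 6 days in CO₂, surviving cells read by XTT. ED₅₀ is the concentration reducing virus cytopathic effect, mean of at least two experiments.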
In general terms: Cytopathic effects are the visible damage that an infection or toxin causes in cultured cells.

Experiment [2] has as its target Human immunodeficiency virus type 1 reverse transcriptase (Human immunodeficiency virus 1, UniProt Q72547). Briefly: Inhibition of HIV-1 reverse transcriptase using rCdG as template and dGTP as substrate.
A short description of experiment [3]: Concentration which reduced the viability of the uninfected MT-4 cells to 50% compared to untreated control cells. As to conditions: MT4.

Where only a bound is given, the exact number is not on record here.

The term IC50 denotes the concentration that inhibits the measured activity by half. The low end stands for higher potency, the high end for lower potency. `Cc1ccc(NC(=S)NCCc2c(F)cccc2F)nc1` yielded an ED50 in experiment [1] of 10 nM. In experiment [2], the IC50 was 3 nM. In addition, in experiment [3], the CD50 was above 325 µM.
For `CCOc1cccc(F)c1CCNC(=S)Nc1ccc(Br)cn1`, in that order: 20 nM, 6 nM and 50 µM.

For the origin of these results see ChEMBL document CHEMBL1128592, “Phenethylthiazolethiourea (PETT) compounds, a new class of HIV-1 reverse transcriptase inhibitors. 1. Synthesis and basic structure-activity relationship studies of PETT analogs” (J Med Chem, 1995).
